Measured values taken from ChEMBL document CHEMBL6071141, “In vitro and in vivo evaluation of Bombesin-MMAE conjugates for targeted tumour therapy” (Eur J Med Chem, 2024).
Numbered stars: 1 amine (or outer) side, 2 acyl side, 3 side chain; on linkers, the order of the positions; unused ones are H or OH. Bridge positions count the residues as written; N and C are the ends. Square brackets hold non-standard residues; d marks the D form. Peptide text beside a SMILES is read from it. I, II: the chains in the order shown. * marks the point of attachment. Hexanoyl(6-succinimido-3yl) = O=C1CC([*:1])C(=O)N1CCCCCC(=O)[*:2]; Trp(3a,7a-dihydro) = N[C@@H](CC1=CNC2C=CC=CC12)C(=O)O; Dolaproine = CO[C@@H]([C@@H]1CCCN1)[C@@H](C)C(=O)O; X2 = O=C([C@H](CC1=CSC2C=CC=CC12)N[*:1])[*:2]; Dil = CC[C@H](C)[C@H](NC)[C@@H](CC(=O)O)OC; PABC = O=C(OCc1ccc(N[*:1])cc1)[*:2]; X3 = C[C@@H](N*)[C@@H](O)c1ccccc1; Cit = NC(=O)NCCC[C@H](N)C(=O)O; PEG4 = NCCOCCOCCOCCOCCC(=O)O; NMeV = CN[C@H](C(=O)O)C(C)C; Nle = CCCC[C@H](N)C(=O)O

Key:
[1] = molecular target: T1, Bombesin receptor subtype-3 (Homo sapiens, UniProt P32247); test: Displacement of 125 I- [Tyr4] from bombesin receptor 3 (unknown origin) assessed as inhibition by radioligand competitive binding assay
T1 sequence (P32247 whole entry): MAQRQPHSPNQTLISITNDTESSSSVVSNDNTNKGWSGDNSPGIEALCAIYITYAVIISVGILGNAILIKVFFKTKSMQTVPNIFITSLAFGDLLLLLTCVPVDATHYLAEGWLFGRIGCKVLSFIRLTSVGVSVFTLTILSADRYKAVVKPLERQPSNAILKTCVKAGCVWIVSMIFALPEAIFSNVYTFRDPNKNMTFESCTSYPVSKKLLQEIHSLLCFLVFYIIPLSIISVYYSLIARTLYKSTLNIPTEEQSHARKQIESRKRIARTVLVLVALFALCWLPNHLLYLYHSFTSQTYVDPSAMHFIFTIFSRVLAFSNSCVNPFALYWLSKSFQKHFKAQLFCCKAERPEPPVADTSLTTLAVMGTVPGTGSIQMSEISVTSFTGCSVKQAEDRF

[2] = Metabolic stability in human plasma assessed as half life at 5 uM measured upto 24 hrs by LC-HRMS analysis; format: ADME, cell-free
Summary of the method: (§1)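 Conjugates at 5 μM were incubated in human or mouse plasma at 37 °C, in duplicate. Samples were taken at t0, 0.25, 0.5, 1, 2, 4 and 24 h and quenched with 1 % formic acid in MeCN (2× volume). After centrifugation (14000 rpm, 4 °C), supernatants were diluted 1:1 with water and analysed by LC-HRMS.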

[3] = Metabolic stability in mouse plasma assessed as half life at 5 uM measured upto 24 hrs by LC-HRMS analysis; format: ADME, cell-free; summary of the method: as §1
[4] = Displacement of 125 I- [Tyr4] from bombesin receptor 1 (unknown origin) assessed as inhibition by radioligand competitive binding assay; design: species or system Homo sapiens
[5] = molecular target: T2, Gastrin-releasing peptide receptor (Homo sapiens, UniProt P30550); test: Displacement of 125 I- [Tyr4] from bombesin receptor 2 (unknown origin) assessed as inhibition by radioligand competitive binding assay
[6] = molecular target: T2, Gastrin-releasing peptide receptor; test: Displacement of 125 I- [Tyr4] from bombesin receptor 2 in human MDA-MB-231 cells assessed as inhibition by radioligand displacement assay; format: cell-based
Summary of the method: (§2)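 Competition binding on membrane preparations from PC-3 or MDA-MB-231 cells against ¹²⁵I-[Tyr⁴]-bombesin, with conjugates at 10 μM–10 pM. IC50 was taken as the concentration giving 50 % inhibition of tracer binding.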

[7] = Cytotoxicity against human MDA-MB-231 cells assessed as inhibition of cell growth incubated for 72 hrs and followed by treated with compound continued incubation for further 72 hrs (double treatment) after retreatment of compound by CellTiter 96 aqueous assay; format: toxicity, cell-based
Summary of the method: (§3)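 PC-3 or MDA-MB-231 cells were treated the day after seeding with serial dilutions, from 2000 nM for conjugates and 100 nM for MMAE, for 72 h. Then the assay was stopped, or run 72 h more after a medium change (single) or re-treatment (double). Controls got 0.05 % DMSO. Read-out was MTS absorbance at 490 nm after 90 min. IC50 by non-linear regression; ≥2 experiments, triplicates.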

[8] = Cytotoxicity against human PC-3 cells assessed as inhibition of cell growth incubated for 72 hrs and followed by treated with compound continued incubation for further 72 hrs (double treatment) after retreatment of compound by CellTiter 96 aqueous assay; format: toxicity, cell-based; summary of the method: as §3
[9] = Cytotoxicity against human MDA-MB-231 cells assessed as inhibition of cell growth incubated with compound for 72 hrs followed by further incubated for 72 hrs (single treatment) by CellTiter 96 aqueous assay; format: toxicity, cell-based; summary of the method: as §3
[10] = Cytotoxicity against human PC-3 cells assessed as inhibition of cell growth incubated with compound for 72 hrs followed by further incubated for 72 hrs (single treatment) by CellTiter 96 aqueous assay; format: toxicity, cell-based; summary of the method: as §3
[11] = Cytotoxicity against human cells MDA-MB-231 assessed as inhibition of cell growth incubated for 72 hrs by CellTiter 96 aqueous assay; format: toxicity, cell-based; settings: MDA-MB-231 cells; summary of the method: as §3
[12] = Cytotoxicity against human PC-3 cells assessed as inhibition of cell growth incubated for 72 hrs by CellTiter 96 aqueous assay; format: toxicity, cell-based; summary of the method: as §3
[13] = molecular target: T2, Gastrin-releasing peptide receptor; test: Displacement of 125 I- [Tyr4] from bombesin receptor 2 in human PC-3 cells assessed as inhibition by radioligand displacement assay; format: cell-based; summary of the method: as §2

T2 sequence (P30550 whole entry): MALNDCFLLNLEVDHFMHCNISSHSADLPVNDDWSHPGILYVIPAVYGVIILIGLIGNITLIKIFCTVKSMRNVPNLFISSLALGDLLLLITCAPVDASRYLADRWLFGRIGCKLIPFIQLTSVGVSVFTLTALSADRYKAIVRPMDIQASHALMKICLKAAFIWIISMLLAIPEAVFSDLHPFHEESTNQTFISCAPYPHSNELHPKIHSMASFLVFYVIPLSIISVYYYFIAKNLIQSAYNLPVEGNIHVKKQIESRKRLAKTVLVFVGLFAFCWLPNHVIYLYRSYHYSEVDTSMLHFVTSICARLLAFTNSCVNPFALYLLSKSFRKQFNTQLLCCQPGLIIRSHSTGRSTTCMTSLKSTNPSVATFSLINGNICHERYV

Structure (SMILES)	IC50 [1]	half-life at 5 µM [2]	half-life at 5 µM [3]	IC50 [4]	IC50 [5]	IC50 [6]	IC50 [13]	IC50 at 144 h [7]	IC50 at 144 h [8]	IC50 at 144 h [9]	IC50 at 144 h [10]	IC50 at 72 h [11]	IC50 at 72 h [12]
CC(=O)N[C@@H](CS)C(=O)N[C@H](Cc1ccccc1)C(=O)N[C@@H](CCC(N)=O)C(=O)N[C@@H](Cc1c[nH]c2ccccc12)C(=O)N[C@@H](C)C(=O)N[C@H](C(=O)NCC(=O)N[C@@H](Cc1c[nH]cn1)C(=O)N[C@@H](CC(C)C)[C@@H](O)CC(=O)N[C@@H](CC(C)C)C(N)=O)C(C)C	> 1000 nM	≥ 5 h	≥ 5 h	> 10000 nM	20.5 nM	–	–	–	–	–	–	–	–
CC[C@H](C)[C@@H]([C@@H](CC(=O)N1CCC[C@H]1[C@H](OC)[C@@H](C)C(=O)N[C@H](C)[C@@H](O)c1ccccc1)OC)N(C)C(=O)[C@@H](NC(=O)[C@H](C(C)C)N(C)C(=O)OCc1ccc(NC(=O)[C@H](CCCNC(N)=O)NC(=O)[C@@H](NC(=O)CCCCCN2C(=O)CC(SC[C@H](NC(C)=O)C(=O)N[C@H](Cc3ccccc3)C(=O)N[C@@H](CCC(N)=O)C(=O)N[C@@H](Cc3c[nH]c4ccccc34)C(=O)N[C@@H](C)C(=O)N[C@H](C(=O)NCC(=O)N[C@@H](Cc3c[nH]cn3)C(=O)N[C@@H](CC(C)C)[C@@H](O)CC(=O)N[C@@H](CC(C)C)C(N)=O)C(C)C)C2=O)C(C)C)cc1)C(C)C (stereo partly specified)	–	8.2 h	0.12 h	–	–	–	–	155 nM	92.1 nM	202 nM	101 nM	888 nM	718 nM
CC[C@H](C)[C@@H]([C@@H](CC(=O)N1CCC[C@H]1[C@H](OC)[C@@H](C)C(=O)N[C@H](C)[C@@H](O)c1ccccc1)OC)N(C)C(=O)[C@@H](NC(=O)[C@H](C(C)C)N(C)C(=O)OCc1ccc(NC(=O)[C@H](CCCNC(N)=O)NC(=O)CNC(=O)[C@H](CCC(=O)O)NC(=O)CCCCCN2C(=O)CC(SC[C@H](NC(C)=O)C(=O)NCCOCCOCCOCCOCCC(=O)N[C@H](Cc3ccccc3)C(=O)N[C@@H](CCC(N)=O)C(=O)N[C@@H](CC3=CSC4C=CC=CC34)C(=O)N[C@@H](C)C(=O)N[C@H](C(=O)NCC(=O)N[C@@H](Cc3c[nH]cn3)C(=O)N[C@@H](CC(C)C)[C@@H](O)CC(=O)N[C@@H](CC(C)C)C(N)=O)C(C)C)C2=O)cc1)C(C)C (stereo partly specified)	–	–	–	–	–	76.9 nM	71.1 nM	130 nM	116 nM	171 nM	142 nM	943 nM	586 nM
CC(=O)N[C@H](Cc1ccccc1)C(=O)N[C@@H](CCC(N)=O)C(=O)N[C@@H](Cc1c[nH]c2ccccc12)C(=O)N[C@@H](C)C(=O)N[C@H](C(=O)NCC(=O)N[C@@H](Cc1c[nH]cn1)C(=O)N[C@@H](CC(C)C)[C@@H](O)CC(=O)N[C@@H](CC(C)C)C(=O)N[C@@H](CS)C(N)=O)C(C)C	10.1 nM	–	–	> 10000 nM	> 10000 nM	–	–	–	–	–	–	–	–
CC(=O)N[C@@H](CS)C(=O)N[C@H](C(=O)N[C@@H](CC(C)C)[C@@H](O)CC(=O)N[C@H](Cc1ccccc1)C(=O)N[C@H](CCC(N)=O)C(=O)NCC(=O)N[C@@H](CC(C)C)C(=O)N[C@@H](C)C(=O)N[C@@H](Cc1c[nH]c2ccccc12)C(=O)N[C@@H](Cc1c[nH]cn1)C(N)=O)C(C)C	> 10000 nM	–	–	> 10000 nM	4750 nM	–	–	–	–	–	–	–	–

Second part, led by results:

IC50 [1]	half-life at 5 µM [2]	half-life at 5 µM [3]	IC50 [4]	IC50 [5]	IC50 [6]	IC50 [13]	Structure (SMILES)	IC50 at 144 h [7]	IC50 at 144 h [8]	IC50 at 144 h [9]	IC50 at 144 h [10]	IC50 at 72 h [11]	IC50 at 72 h [12]
–	–	–	–	–	97.4 nM	101 nM	CCCC[C@H](NC(=O)[C@H](CC(C)C)NC(=O)[C@H](Cc1c[nH]cn1)NC(=O)CNC(=O)[C@@H](NC(=O)[C@H](C)NC(=O)[C@H](CC1=CNC2C=CC=CC12)NC(=O)[C@H](CCC(N)=O)NC(=O)[C@H](CC(N)=O)NC(=O)CCOCCOCCOCCOCCNC(=O)[C@H](CSC1CC(=O)N(CCCCCC(=O)N[C@@H](CCC(=O)O)C(=O)N[C@H](C(=O)N[C@@H](CCCNC(N)=O)C(=O)Nc2ccc(COC(=O)N(C)[C@H](C(=O)N[C@H](C(=O)N(C)[C@@H]([C@@H](C)CC)[C@@H](CC(=O)N3CCC[C@H]3[C@H](OC)[C@@H](C)C(=O)N[C@H](C)[C@@H](O)c3ccccc3)OC)C(C)C)C(C)C)cc2)C(C)C)C1=O)NC(C)=O)C(C)C)C(N)=O (stereo partly specified) (I: Ac-C[PEG4]NQ[Trp(3a,7a-dihydro)]AVGHL[Nle]-NH2 / II: EV[Cit][PABC][NMeV]V[Dil][Dolaproine]-X3; linker I:1-II:N via Hexanoyl(6-succinimido-3yl))	52.7 nM	12.6 nM	60.1 nM	18.2 nM	344 nM	64.1 nM
–	–	–	–	–	79.3 nM	83.2 nM	CCCC[C@H](NC(=O)[C@H](CC(C)C)NC(=O)[C@H](Cc1c[nH]cn1)NC(=O)CNC(=O)[C@@H](NC(=O)[C@H](C)NC(=O)[C@H](CC1=CNC2C=CC=CC12)NC(=O)[C@H](CCC(N)=O)NC(=O)[C@H](CC(N)=O)NC(=O)CCOCCOCCOCCOCCNC(=O)[C@H](CSC1CC(=O)N(CCCCCC(=O)N[C@@H](CCC(=O)O)C(=O)NCC(=O)N[C@@H](CCCNC(N)=O)C(=O)Nc2ccc(COC(=O)N(C)[C@H](C(=O)N[C@H](C(=O)N(C)[C@@H]([C@@H](C)CC)[C@@H](CC(=O)N3CCC[C@H]3[C@H](OC)[C@@H](C)C(=O)N[C@H](C)[C@@H](O)c3ccccc3)OC)C(C)C)C(C)C)cc2)C1=O)NC(C)=O)C(C)C)C(N)=O (stereo partly specified) (I: Ac-C[PEG4]NQ[Trp(3a,7a-dihydro)]AVGHL[Nle]-NH2 / II: EG[Cit][PABC][NMeV]V[Dil][Dolaproine]-X3; linker I:1-II:N via Hexanoyl(6-succinimido-3yl))	217 nM	200 nM	270 nM	248 nM	1260 nM	830 nM
–	–	–	–	–	82.4 nM	80.7 nM	CCCC[C@H](NC(=O)[C@H](CC(C)C)NC(=O)[C@H](Cc1c[nH]cn1)NC(=O)CNC(=O)[C@@H](NC(=O)[C@H](C)NC(=O)[C@H](CC1=CSC2C=CC=CC12)NC(=O)[C@H](CCC(N)=O)NC(=O)[C@H](CC(N)=O)NC(=O)CCOCCOCCOCCOCCNC(=O)[C@H](CSC1CC(=O)N(CCCCCC(=O)N[C@@H](CCC(=O)O)C(=O)NCC(=O)N[C@@H](CCCNC(N)=O)C(=O)Nc2ccc(COC(=O)N(C)[C@H](C(=O)N[C@H](C(=O)N(C)[C@@H]([C@@H](C)CC)[C@@H](CC(=O)N3CCC[C@H]3[C@H](OC)[C@@H](C)C(=O)N[C@H](C)[C@@H](O)c3ccccc3)OC)C(C)C)C(C)C)cc2)C1=O)NC(C)=O)C(C)C)C(N)=O (stereo partly specified) (I: Ac-C[PEG4]NQ[X2]AVGHL[Nle]-NH2 / II: EG[Cit][PABC][NMeV]V[Dil][Dolaproine]-X3; linker I:1-II:N via Hexanoyl(6-succinimido-3yl))	217 nM	165 nM	268 nM	216 nM	1260 nM	782 nM
